What was measured:
[1] = target: T1, Human immunodeficiency virus type 1 integrase (Human immunodeficiency virus 1, UniProt Q7ZJM1); assay: Inhibition of recombinant HIV-1 integrase stand transfer activity expressed in Escherichia coli BL21(DE3) cells using 32P-labeled DNA substrate after 1 hr by densitometric analysis
[2] = target: T1, Human immunodeficiency virus type 1 integrase; assay: Inhibition of recombinant HIV-1 integrase 3'-processing activity expressed in Escherichia coli BL21(DE3) cells using 32P-labeled DNA substrate after 1 hr by densitometric analysis
Outline: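 Reaction run 1 h at 37 °C, then stopped with an equal volume of formamide loading buffer containing 1% SDS, 0.25% bromophenol blue and xylene cyanol. Products resolved on 16% denaturing polyacrylamide sequencing gels; dried gels imaged. Value reported as the concentration giving 50% inhibition.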

PBMC = assay: (§1) Cytotoxicity against human PBMC assessed as reduction in cell growth incubated for 5 days by CellTiter 96 AQueous One Solution cell proliferation assay; type: cell-based; settings: pbmc, 120 h
[3] = tested on: Human immunodeficiency virus 1; assay: Antiviral activity against HIV1 infected in human peripheral blood mononuclear cells assessed as inhibition of reverse transcriptase activity incubated for 6 days; type: functional, organism-based; settings: Human immunodeficiency virus 1, 144 h
Vero = assay: (§2) Cytotoxicity against African green monkey Vero cells assessed as reduction in cell growth incubated for 5 days by CellTiter 96 AQueous One Solution cell proliferation assay; type: cell-based; settings: chlorocebus sabaeus, vero, 120 h
CCRF-CEM = assay: (§3) Cytotoxicity against human CEM cells assessed as reduction in cell growth incubated for 5 days by CellTiter 96 AQueous One Solution cell proliferation assay; type: cell-based; settings: ccrf-cem, 120 h
[4] = as §1; type: cell-based; settings: PBMC (peripheral blood mononuclear cells)
[5] = as §2; type: cell-based; settings: chlorocebus sabaeus, Vero cells
[6] = as §3; type: cell-based, CCRF-CEM; settings: CEM (CCRF-CEM) cells

T1 sequence (Q7ZJM1 whole entry): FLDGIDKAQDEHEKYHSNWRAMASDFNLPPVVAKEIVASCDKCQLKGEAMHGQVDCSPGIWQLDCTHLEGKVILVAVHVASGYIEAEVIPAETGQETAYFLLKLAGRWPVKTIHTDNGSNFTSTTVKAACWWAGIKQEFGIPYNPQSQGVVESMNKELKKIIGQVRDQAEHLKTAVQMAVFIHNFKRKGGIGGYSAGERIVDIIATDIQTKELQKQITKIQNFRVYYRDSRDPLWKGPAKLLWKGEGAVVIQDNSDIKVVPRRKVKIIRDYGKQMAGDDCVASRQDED

| Compound | IC50 [1] [nM] | IC50 [2] [µM] | also measured |
| --- | --- | --- | --- |
| CCOC(=O)c1c(CC)nc(SCc2ccc(C(=O)/C=C(\O)C(=O)O)cc2)nc1-c1ccccc1 | 2230 | 21.1 | – |
| CCOC(=O)c1c(Cc2ccccc2)nc(=O)n(Cc2ccc(C(=O)/C=C(\O)C(=O)OC(C)C)cc2)c1C | – | – | CC50 (PBMC): 77 µM; EC50 [3]: 17.2 µM; CC50 (Vero): 32.9 µM; CC50 (CCRF-CEM): 7.3 µM |
| CCOC(=O)c1c(-c2ccccc2)nc(=O)n(Cc2ccc(C(=O)/C=C(\O)C(=O)O)cc2)c1C | 2400 | > 111 | – |
| CCOC(=O)c1c(-c2ccc(F)cc2)nc(=O)n(Cc2ccc(C(=O)/C=C(\O)C(=O)O)cc2)c1C | 1300 | 17.4 | – |
| CCOC(=O)c1c(-c2ccc(OC)cc2)nc(=O)n(Cc2ccc(C(=O)/C=C(\O)C(=O)O)cc2)c1-c1ccccc1 | 1900 | 17.2 | – |
| CCOC(=O)c1c(-c2ccc(OC)cc2)nc(=O)n(Cc2ccc(C(=O)/C=C(\O)C(=O)O)cc2)c1C(C)C | 3300 | 19.2 | – |
| CCOC(=O)c1c(-c2ccccc2)nc(=O)n(Cc2ccc(C(=O)/C=C(\O)C(=O)OC(C)C)cc2)c1CC | – | – | CC50 (PBMC): > 100 µM; EC50 [3]: > 100 µM; CC50 (Vero): > 100 µM; CC50 (CCRF-CEM): 21.4 µM |
| CCOC(=O)c1c(-c2cc(C)cc(C)c2)nc(=O)n(Cc2ccc(C(=O)/C=C(\O)C(=O)O)cc2)c1-c1ccccc1 | 1300 | 16.3 | – |
| CCOC(=O)c1c(Cc2ccccc2)nc(=O)n(Cc2ccc(C(=O)/C=C(\O)C(=O)O)cc2)c1C | 190 | 16.9 | – |
| CCOC(=O)c1c(-c2ccccc2)nc(SCc2ccc(C(=O)/C=C(\O)C(=O)O)cc2)nc1-c1ccc(OC)cc1 | 1200 | 23 | – |
| CCOC(=O)c1c(-c2ccccc2)nc(=O)n(Cc2ccc(C(=O)/C=C(\O)C(=O)O)cc2)c1C(C)C | 2300 | 37.5 | – |
| CCOC(=O)c1c(-c2ccc(OC)cc2)nc(=O)n(Cc2ccc(C(=O)/C=C(\O)C(=O)OC(C)C)cc2)c1-c1ccccc1 | – | – | CC50 at 120 h [4]: > 100 µM; EC50 [3]: 80.6 µM; CC50 at 120 h [5]: > 100 µM; CC50 at 120 h [6]: 25.3 µM |
| CCOC(=O)c1c(-c2ccccc2)nc(SCc2ccc(C(=O)/C=C(\O)C(=O)O)cc2)nc1-c1ccc(F)cc1 | 2800 | 22 | – |
| CCOC(=O)c1c(-c2ccc(F)cc2)nc(=O)n(Cc2ccc(C(=O)/C=C(\O)C(=O)O)cc2)c1CC | 1100 | 35 | – |
| CCOC(=O)c1c(-c2ccccc2)nc(=O)n(Cc2ccc(Cc3cccc(C(=O)/C=C(\O)C(=O)OC(C)C)c3)cc2)c1CC | – | – | CC50 at 120 h [4]: 47.6 µM; EC50 [3]: 36.8 µM; CC50 at 120 h [5]: > 100 µM; CC50 at 120 h [6]: 8.9 µM |
| CCOC(=O)c1c(CC)nc(SCc2ccc(C(=O)/C=C(\O)C(=O)O)cc2)nc1-c1ccc(OC)cc1 | 2270 | 30.7 | – |
| CCOC(=O)c1c(-c2ccccc2)nc(=O)n(Cc2ccc(C(=O)/C=C(\O)C(=O)O)cc2)c1-c1ccccc1 | 2000 | 18.4 | – |
| CCOC(=O)c1c(-c2ccc(F)cc2)nc(=O)n(Cc2ccc(C(=O)/C=C(\O)C(=O)O)cc2)c1C(C)C | 3600 | 40 | – |
| Cc1cn([C@H]2C[C@H](N=[N+]=[N-])[C@@H](CO)O2)c(=O)[nH]c1=O [ZIDOVUDINE] | – | – | CC50 at 120 h [4]: > 100 µM; CC50 (Vero): 39.5 µM; CC50 (CCRF-CEM): 56.1 µM |
| CCOC(=O)c1c(-c2ccc(OC)cc2)nc(=O)n(Cc2ccc(C(=O)/C=C(\O)C(=O)O)cc2)c1CC | 5600 | 72 | – |
| CCOC(=O)c1c(-c2ccccc2)nc(SCc2ccc(C(=O)/C=C(\O)C(=O)O)cc2)nc1-c1ccccc1 | 6100 | 30 | – |
| CCOC(=O)c1c(-c2ccc(F)cc2)nc(=O)n(Cc2ccc(C(=O)/C=C(\O)C(=O)O)cc2)c1-c1ccccc1 | 2400 | 16.6 | – |
| CCOC(=O)c1c(CC)nc(SCc2ccc(C(=O)/C=C(\O)C(=O)OC(C)C)cc2)nc1-c1ccc(F)cc1 | – | – | CC50 (PBMC): 43.2 µM; EC50 [3]: 25.6 µM; CC50 (Vero): 39.5 µM; CC50 (CCRF-CEM): 5.2 µM |
| CCOC(=O)c1c(-c2ccccc2)nc(=O)n(Cc2ccc(C(=O)/C=C(\O)C(=O)O)cc2)c1CC | 640 | 19.1 | – |
| CCOC(=O)c1c(CC)nc(SCc2ccc(C(=O)/C=C(\O)C(=O)O)cc2)nc1-c1ccc(F)cc1 | 920 | 29.3 | – |
